Experimental data pooled from the literature.
Compare with care: the assays were run in different laboratories.
Target: Dual serine/threonine and tyrosine protein kinase (DSTYK, Homo sapiens, UniProt Q6XUX3)
Sequence (Q6XUX3 1-929, as in one of the studies): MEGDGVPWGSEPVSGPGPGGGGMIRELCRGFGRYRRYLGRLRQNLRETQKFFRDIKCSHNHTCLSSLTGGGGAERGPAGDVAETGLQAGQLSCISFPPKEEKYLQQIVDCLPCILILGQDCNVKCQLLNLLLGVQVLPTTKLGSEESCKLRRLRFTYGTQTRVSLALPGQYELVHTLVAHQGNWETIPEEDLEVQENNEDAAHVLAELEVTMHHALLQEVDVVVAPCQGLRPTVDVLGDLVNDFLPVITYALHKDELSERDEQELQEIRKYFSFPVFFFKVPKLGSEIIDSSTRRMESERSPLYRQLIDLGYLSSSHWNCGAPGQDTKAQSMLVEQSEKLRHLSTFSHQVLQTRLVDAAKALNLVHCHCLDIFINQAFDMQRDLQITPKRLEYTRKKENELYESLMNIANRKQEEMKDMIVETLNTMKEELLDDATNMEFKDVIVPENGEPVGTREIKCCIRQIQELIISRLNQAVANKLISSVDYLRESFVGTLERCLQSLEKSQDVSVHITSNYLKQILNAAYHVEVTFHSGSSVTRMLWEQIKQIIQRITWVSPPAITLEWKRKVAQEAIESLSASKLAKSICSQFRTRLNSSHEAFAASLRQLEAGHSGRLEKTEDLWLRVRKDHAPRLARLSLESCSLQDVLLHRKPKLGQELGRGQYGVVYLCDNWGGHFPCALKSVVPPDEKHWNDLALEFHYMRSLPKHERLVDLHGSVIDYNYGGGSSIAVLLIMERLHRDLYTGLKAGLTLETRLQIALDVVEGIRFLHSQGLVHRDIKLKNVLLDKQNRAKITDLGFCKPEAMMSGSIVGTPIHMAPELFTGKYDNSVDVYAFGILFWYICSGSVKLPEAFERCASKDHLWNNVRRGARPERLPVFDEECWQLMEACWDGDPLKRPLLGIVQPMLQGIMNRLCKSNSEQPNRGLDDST

Structure (SMILES) | read-out | method | tested at | remaining binding [%]
C=CC(=O)N1CCC(C(=O)NCC(=O)N2CCN(c3nc(-c4cnc(N)nc4C(F)F)nc(N4CCOCC4)n3)CC2)CC1 | binding | competition with immobilised ligand | 1 µM | 72
CCOC(=O)c1cc2cc(-c3cc(C(=O)NCc4ccc(C(=O)O)cc4)nn3C)ccc2[nH]1 | cell-free assay | competition with immobilised ligand | 0.1 µM | 69
CN(C)c1ncc(F)c(-c2cnn3ncccc23)n1 | binding |  | 1 µM | 69
CNC(=O)[C@@H]1CC[C@@H](n2c(-c3ccc4cnccc4c3)nc3ccc(C(=O)NCc4cccc(C(N)=O)c4)cc32)C1 | binding | competition with immobilised ligand | 1 µM | 100
CC(C)(O)c1cncc(-c2nc3ccc(F)cc3n2C2CC2)c1 | cell-free assay | competition with immobilised ligand | 1 µM | 100
CN(CCCC(F)(F)F)c1nccc(-c2cnn3ncccc23)n1 | binding |  | 1 µM | 88
Cc1cnc(Nc2ccc(C(=O)N3CCC(N4CCCC4)CC3)cc2)nc1-c1cc2ccccc2s1 | binding | competition with immobilised ligand | 1 µM | 22
CN(C)c1nccc(-c2cnc3ncccn23)n1 | binding |  | 1 µM | 78
CN(C)c1ncnc(-c2ccc3nc(Nc4cc(CN5CCN(C(=O)CC(F)(F)F)CC5)ccn4)[nH]c3c2)c1Cl | cell-free assay | competition with immobilised ligand | 1 µM | 95
c1cncc(-c2cccc(Nc3nccc(NC4CCCCC4)n3)c2)c1 | binding | competition with immobilised ligand | 10 µM | 75
N[C@@H]1CCN(c2nccc(-c3cnn4ncccc34)n2)C1 | binding |  | 1 µM | 100
C[C@@H]1CN(c2cc(-c3n[nH]c4ccc(OC5(C)CC5)cc34)ncn2)C[C@H](C)O1 | cell-free assay | competition with immobilised ligand | 0.1 µM | 77
O=C(Nc1c[nH]nc1C(=O)NC1CCNCC1)c1cc(F)cc(F)c1 | binding | competition with immobilised ligand | 1 µM | 87
C[C@H]1CCN(c2nccc(-c3cnn4ncccc34)n2)C1 | binding |  | 1 µM | 94
CO[C@@H](C)c1c(Nc2ccc([C@@H](N(C)C(=O)C3CCS(=O)(=O)CC3)C(F)(F)F)cc2)cnc2cc(Cl)nn12 | cell-free assay | competition with immobilised ligand | 1 µM | 100
CN(c1nccc(-c2cnn3ncccc23)n1)C1CC1 | binding |  | 1 µM | 98
O=C(c1ccc(Nc2nccc(-c3cc4ccccc4s3)n2)cc1)N1CCC(N2CCCC2)CC1 | binding | competition with immobilised ligand | 1 µM | 37
FC(F)(F)Oc1cccc(-c2cnc3ccc(-c4ccncc4)nn23)c1 | binding | competition with immobilised ligand | 5 µM | 49
CC1CCCN1c1nccc(-c2cnn3ncccc23)n1 (stereo not shown) | binding |  | 1 µM | 100
O=C(NCCCN1CCOCC1)c1ccc(Nc2nccc(-c3cc4ccccc4s3)n2)cc1 | binding | competition with immobilised ligand | 1 µM | 76
O=C(N1CCS(=O)(=O)CC1)N1C[C@H](c2ccc(OC(F)(F)F)cc2)C[C@H](c2nc(C3CC3)no2)C1 | cell-free assay | competition with immobilised ligand | 1 µM | 100
Nc1ncc2c(n1)-c1c([nH]c3ccc(C#CC4CC4)cc13)CCCC2 | binding | competition with immobilised ligand | 1 µM | 19
